Bioassay records as filed in PubChem.
In the library only some 2.3% were active in any assay of this set; here they are far more common.
TRPC4 potent = allosterically enhances the mouse TRPC4 cation channel; Q9QUQ5; HEK293 TRPC4beta/mu-opioid, DAMGO EC20, Fluo-4 Ca2+ flux; stronger effect = higher value; B-score at 10 µM; actives 0.42% (n = 310,000); AID 2227;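 active means B-score of calcium response area above 5 SD of library B-scores, with initial fluorescence ratio within 5 SD of library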
TRPC6 act = activates the mouse TRPC6 cation channel | Q61143 | HEK293-TRPC6 membrane potential dye fluorescence; stronger effect = higher value | B-score at 10 µM | actives 0.13% (n = 310,000) | AID 2550;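 active means B-score of the integrated fluorescence ratio above library mean plus 3 SD, and starting fluorescence ratio within library mean plus 5 SD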;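 further: higher score means more depolarization so channel activation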
Target sequence (Q61143 whole entry, looked up): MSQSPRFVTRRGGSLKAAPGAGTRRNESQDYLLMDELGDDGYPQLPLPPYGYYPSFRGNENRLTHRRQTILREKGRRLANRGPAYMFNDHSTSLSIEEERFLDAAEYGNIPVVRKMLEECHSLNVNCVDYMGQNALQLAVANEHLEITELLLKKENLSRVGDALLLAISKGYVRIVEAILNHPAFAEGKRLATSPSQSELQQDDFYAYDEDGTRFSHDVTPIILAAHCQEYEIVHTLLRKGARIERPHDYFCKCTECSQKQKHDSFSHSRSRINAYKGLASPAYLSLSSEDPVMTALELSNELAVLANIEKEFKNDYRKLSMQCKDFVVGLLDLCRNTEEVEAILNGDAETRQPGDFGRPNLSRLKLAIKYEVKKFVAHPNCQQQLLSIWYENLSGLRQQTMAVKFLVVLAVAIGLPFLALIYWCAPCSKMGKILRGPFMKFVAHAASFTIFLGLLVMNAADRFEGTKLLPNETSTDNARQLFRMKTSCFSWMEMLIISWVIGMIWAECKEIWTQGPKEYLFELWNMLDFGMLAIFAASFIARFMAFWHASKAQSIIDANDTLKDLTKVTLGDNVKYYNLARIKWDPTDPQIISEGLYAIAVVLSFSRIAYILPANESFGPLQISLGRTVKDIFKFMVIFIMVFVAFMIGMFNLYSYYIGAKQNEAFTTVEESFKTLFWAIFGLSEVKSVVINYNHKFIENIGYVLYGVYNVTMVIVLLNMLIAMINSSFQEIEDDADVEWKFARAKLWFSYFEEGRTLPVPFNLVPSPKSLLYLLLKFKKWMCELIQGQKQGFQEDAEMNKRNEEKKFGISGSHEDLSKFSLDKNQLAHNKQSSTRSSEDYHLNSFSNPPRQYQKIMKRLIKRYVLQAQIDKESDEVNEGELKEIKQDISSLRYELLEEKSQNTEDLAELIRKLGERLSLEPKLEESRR
TRPC6 inhibitor = mouse TRPC6 channel inhibition; Q61143; HEK293-TRPC6, membrane potential dye, ACh-evoked depolarization; stronger effect = lower value; B-score at 10 µM; actives 1.1% (n = 310,000); AID 2553;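 active means B-score under library mean minus 3 SD, initial fluorescence not abnormally high, positive integrated signal ratio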;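 further: B-score derived from integrated fluorescence ratio over the kinetic read; more negative B-score means stronger inhibition of depolarization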
TRPC4 agonist = TRPC4 (mouse) channel activation. HEK293 TRPC4beta/mu-opioid, Fluo4 calcium fluorescence; stronger effect = higher value. Q9QUQ5. actives 0.49% (n = 310,000). B-score at 10 µM;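 active means B-score above 5 SD of library B-scores, and initial fluorescence ratio not above library mean plus 5 SD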;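 further: positive B-score marks a calcium rise read as TRPC4 activation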
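system = HEK293 cells stably co-expressing mouse TRPC4beta and mu-opioid receptor | schedule = Fluo4 dye loading 45 min at room temperature, 110 s recording | measure = B-scored integrated calcium fluorescence ratio | signal = Fluo4 calcium-sensitive dye fluorescence, kinetic, 1 Hz baseline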
TRPC4 inh = inhibitors of mouse TRPC4 channel; HEK293 TRPC4beta/mu-opioid, DAMGO-evoked Fluo4 calcium flux; stronger effect = lower value; B-score at 10 µM; AID 2247; Q9QUQ5; actives 0.39% (n = 300,000);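 active means B-score over 3 SD under the library average, no early fluorescence shift, positive overall ratio signal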
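Assay system: Stable TRPC4beta/mu-opioid receptor HEK293 cells | Reagent: DAMGO in two steps, submaximal then maximal | Compound dosing: Single concentration per test compound | Signal: Fluo4 Ca2+ flux fluorescence | Evaluation: Per-well B score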
Of the large screens only hits and unclear results are named; the others gave an inactive call.

Cc1cc(C)n(-c2nnc3c4ccccc4n(C)c3n2)n1	none
N#CCCN(C(=O)COC(=O)Cc1ccc(Br)cc1)c1ccccc1	none
O=C(CC1SC(=O)NC1=O)Nc1ccc(Cl)cc1 (stereo not drawn)	TRPC4 agonist 45
CN(C)CCN(C(=O)c1cc(Cl)sc1Cl)c1nc2ccc(F)cc2s1	none
CCOC(=O)c1ccc(NC(=S)N2CCSC2c2ccc(Br)cc2)cc1 (stereo not drawn)	TRPC4 potent 43
NC(=O)c1ccccc1NC(=O)CSc1nc2c(c(=O)[nH]1)CCCC2	none
COC(=O)C(Cc1cccc(C)n1)(c1ccccc1)c1ccccc1	TRPC4 inh -7
CCCCC[C@H]1CN(C2CCCCC2)C(=O)[C@@H]1CC(=O)NCc1ccccc1	none
CC(=O)N1CCN(C(=O)CCC(=O)O)CC1	none
CCN1CCN(c2cc(C)c3cc(NC(=O)c4ccc(C)c(C)c4)ccc3n2)CC1	none
Cc1ccc(NC(=O)CNCC(c2ccccc2)N(C)C)cc1F (stereo not drawn)	TRPC4 agonist 147
CCN(CC)CCn1c(=S)[nH]c2cc(C(=O)N3CC=C(c4ccccc4)CC3)ccc2c1=O	none
CCC(=O)N(CCC(c1ccc(C)cc1)c1ccco1)Cc1ccco1 (stereo not drawn)	none
Cc1nc(N2CCN(c3ccccn3)CC2)c2c(C)c(C(=O)N3CCN(c4ccccc4F)CC3)sc2n1	TRPC4 inh -9
NNc1ccc(Cc2ccc(Cl)cc2Cl)nn1	TRPC4 potent 15
Cc1ccc(S(=O)(=O)Nc2cccc(C(=O)NCC(c3ccccc3)N(C)C)c2)cc1F (stereo not drawn)	TRPC4 agonist 66, TRPC4 inh -10
COc1ccc(C(CNC(=O)Cc2ccc(-c3ccccc3)cc2)N(C)C)cc1 (stereo not drawn)	TRPC4 agonist 202
CN(C)c1ccc(C(CNC(=O)Cc2cccc3ccccc23)N(C)C)cc1 (stereo not drawn)	TRPC4 agonist 77
O=c1c2cc(Br)ccc2nc(-c2ccc([N+](=O)[O-])cc2)n1O	TRPC4 agonist 81
COc1ccc(NC(=O)CSc2n[nH]c(=O)n2Cc2ccccc2)cc1Cl	none
COc1ccccc1N1CCN(CC(=O)Nc2ccc(CN3CCCCC3)cc2)CC1	none
CCOC(=O)c1c(N)n(-c2ccc(N)cc2)c2nc3ccccc3nc12	none
Cc1ccc(SCC(=O)OCC(=O)N(C)CC(=O)Nc2ccc(F)cc2)cc1C	none
COC(=O)N1CCN(c2ccc(C)c(C)c2)CC1	none
NC(=O)c1cccc(-c2cc(Nc3ccc(OC(F)(F)F)cc3)ncn2)c1	none
COCCn1c(=N)c(C(=O)NCCc2ccc(OC)cc2)cc2c(=O)n3cccc(C)c3nc21	none
Cc1cc(O)cc(O)c1C(=O)Cc1ccccc1	none
CC(C)c1ccccc1OCCCCN1CCCCC1	none
COc1ccc(C(=O)OCCN2CCCCC2)cc1	none
Brc1ccccc1OCCCCCN1CCOCC1	TRPC4 potent 11
O=c1ccc(-c2nc3ccccc3n2Cc2ccccc2Cl)c[nH]1	none
CCSc1nc2c(c(=O)n1Cc1ccccc1)SC(C)C2 (stereo not drawn)	TRPC4 inh -6
C/C=C(/C)C(=O)O[C@@H]1c2cc(OC)c(OC)c(OC)c2-c2c(cc3c(c2OC)OCO3)C[C@H](C)[C@]1(C)O	TRPC4 potent 16 (no result: TRPC4 inh)
COc1ccc(-n2c(O)c(/C=N/NS(=O)(=O)c3cc(C)ccc3C)c3ccccc3c2=O)cc1OC	none
Cn1c(=O)c2c(nc(NCC3CCCC(CN)C3)n2Cc2ccc(Cl)cc2Cl)n(C)c1=O (stereo not drawn)	none
Cc1nc(-c2ccccc2)sc1C1(C)CC(c2c(Cl)cccc2Cl)=NO1 (stereo not drawn)	none
Nc1ccc(Sc2ccc([N+](=O)[O-])cc2)cc1	TRPC4 inh -6
CCOC(=O)c1c(C)n(-c2ccc(F)cc2)c2ccc(O)cc12	none
CCCCN(CC)CCCNC(=O)Cn1nc(Cc2ccncc2)c2ccccc2c1=O	TRPC4 agonist 133
COc1ccc(C(CNC(=O)C(Cc2ccccc2)NC(N)=O)N(C)C)cc1 (stereo not drawn)	TRPC4 agonist 112
CC(C)(C)NC(=S)NNC(=O)c1cccc(Br)c1	none
Cc1ccc(CN2CCN(/N=C/c3ccc(Cl)c([N+](=O)[O-])c3)CC2)cc1	none
O=C(NCCc1c[nH]c2ccccc12)/C(=C\c1cccnc1)NC(=O)c1ccccc1Br	none
Nc1ccc2c(c1)OC1(CCCCC1)O2	none
Cn1c(N)c(C(=O)COC(=O)C2=NNC(=O)CC2)c(=O)n(C)c1=O	none
CCOC(=O)CSc1nc2c(sc(=S)n2-c2ccccc2OC)c(=O)n1Cc1ccco1	TRPC6 inhibitor -5.7, TRPC4 inh -5
CCCCC(=O)N(c1ccc(C(=O)O)cc1)c1nc(-c2ccc(Cl)cc2)c(CC)s1	TRPC4 inh -6
C=CCNCCCCOc1c(Cl)cc(C)cc1Br	TRPC4 agonist 57
CCOC(=O)C1CCCN(CCC(=O)Nc2cccc(F)c2)C1 (stereo not drawn)	none
O=c1[nH]ncc(NCCc2ccccc2)c1Cl	none
CC(C)CN1C(=O)C(=O)N(CC(=O)c2ccc[nH]2)C1=O	none
CCOC(=O)C1(CCOc2ccccc2)CCN(Cc2cccn2-c2cccnc2)CC1	TRPC4 agonist 116
CCOC(=O)c1c(CSc2ccccc2)n(C)c2cc(Br)c(OC)c(O)c12	none
CCOC(=O)C1=C(C)NC(=O)CC1c1cc2c(cc1[N+](=O)[O-])OCO2 (stereo not drawn)	TRPC4 inh -7
Cn1c(=O)cc(OCCCC(=O)NCCCN2CCN(Cc3ccccc3)CC2)c2ccccc21	TRPC4 potent 25
CCC1(c2ccccc2)NC(=O)N(CC(=O)NCc2ccc(C)cc2)C1=O (stereo not drawn)	none
COc1ccc(OC)c(CNc2ncc(-c3cccc([N+](=O)[O-])c3)n2C)c1	none
COc1ccccc1Nc1nc2ccccc2[nH]1	none
CN(C)c1ccc(N=Nc2ccccc2C(=O)OCC(=O)N(C)C2CCCCC2)cc1	TRPC4 potent 11
CCOC(=O)C(=NC1CCS(=O)(=O)C1)NNc1cc(Cl)ccc1Cl (stereo not drawn)	none
OC1CCN(Cc2cccc3ccccc23)CC1	none
O=C(c1nc2ccc(Cl)cn2c1CNCCc1cnccn1)N1CCCCCCC1	none
CC#CC[N+](C)(C)CCCCCCCCCCCC	TRPC4 inh -8
CCOC(=O)CSc1nc2c(sc(=S)n2-c2ccccc2OC)c(=O)n1-c1ccccc1OC	none
COc1cccc(C(=O)N(C)CC2CCN(CCc3cccc(C(F)(F)F)c3)CC2)c1	TRPC4 agonist 109
CC(C)n1c(=N)c(C(=O)NCCc2ccccc2)cc2c(=O)n3ccccc3nc21	TRPC6 inhibitor -10.1
COC(=O)c1ccccc1NC(=S)NC(=O)COc1ccccc1	none
